Key:
Type in all cases: functional
[1] = tested on: NCI-H322M; test: Growth inhibition of human NCI-H322M cells after 48 hrs
Outline: (§1)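 NCI ~60-line screen. Cells were grown in RPMI 1640 with 5% FBS and 2 mM L-glutamine and plated at 5000–40000 cells/well. After a 24 h preincubation, five drug concentrations from DMSO stocks were added for 48 h at 37 °C. Cells were TCA-fixed, stained with SRB and read at 515 nm. GI50 was taken from time-zero and control absorbances and reported as pGI50.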

[2] = tested on: T47D; test: Growth inhibition of human T47D cells after 48 hrs
Outline: (§2)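 NCI 60-line screen: cells in RPMI 1640 with 5% FBS and 2 mM L-glutamine, plated at 5000–40000 cells/well, grown 24 h (37 °C, 5% CO₂), then exposed to five 10-fold or ½-log dilutions (DMSO stock) for 48 h. Fixed with TCA (final 10% for adherent cells, 16% for suspension cells), then SRB stained with absorbance at 515 nm. GI50 from percentage growth relative to time-zero and control wells.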

[3] = tested on: A498; test: Growth inhibition of human A498 cells after 48 hrs; settings: A498, 48 h; outline: as §1
[4] = tested on: SK-MEL-2; test: Growth inhibition of human SK-MEL2 cells after 48 hrs; settings: SK-MEL-2, 48 h; outline: as §1
[5] = tested on: UO-31; test: Growth inhibition of human UO31 cells after 48 hrs; settings: UO-31, 48 h; outline: as §2
[6] = tested on: CCRF-CEM; test: Growth inhibition of human CCRF-CEM cells after 48 hrs; outline: as §1
[7] = tested on: PC-3; test: Growth inhibition of human PC3 cells after 48 hrs; settings: PC-3, 48 h; outline: as §1
[8] = tested on: SN12C; test: Growth inhibition of human SN12C cells after 48 hrs; outline: as §2
[9] = tested on: OVCAR-4; test: Growth inhibition of human OVCAR4 cells after 48 hrs; settings: OVCAR-4, 48 h; outline: as §1
[10] = tested on: TK-10; test: Growth inhibition of human TK10 cells after 48 hrs; settings: TK-10, 48 h; outline: as §2
[11] = tested on: CAKI-1; test: Growth inhibition of human CAKI1 cells after 48 hrs; settings: CAKI-1, 48 h; outline: as §1
[12] = tested on: U-251; test: Growth inhibition of human U251 cells after 48 hrs; settings: U-251, 48 h; outline: as §2
[13] = Growth inhibition of human HS578T cells after 48 hrs; settings: Hs-578T; outline: as §1
[14] = tested on: Malme-3M; test: Growth inhibition of human MALME3M cells after 48 hrs; outline: as §1
[15] = tested on: SK-OV-3; test: Growth inhibition of human SKOV3 cells after 48 hrs; settings: SK-OV-3, 48 h; outline: as §2
[16] = tested on: A549; test: Growth inhibition of human A549 cells after 48 hrs; settings: A549, 48 h; outline: as §1
[17] = tested on: SNB-19; test: Growth inhibition of human SNB19 cells after 48 hrs; settings: SNB-19, 48 h; outline: as §2
[18] = tested on: SNB-75; test: Growth inhibition of human SNB75 cells after 48 hrs; settings: SNB-75, 48 h; outline: as §2
[19] = tested on: HOP-62; test: Growth inhibition of human HOP62 cells after 48 hrs; settings: HOP-62, 48 h; outline: as §1
[20] = tested on: SK-MEL-28; test: Growth inhibition of human SK-MEL28 cells after 48 hrs; settings: SK-MEL-28, 48 h; outline: as §1
[21] = tested on: ACHN; test: Growth inhibition of human ACHN cells after 48 hrs; outline: as §1
[22] = tested on: MOLT-4; test: Growth inhibition of human MOLT4 cells after 48 hrs; settings: MOLT-4, 48 h; outline: as §1
[23] = tested on: RPMI-8226; test: Growth inhibition of human RPMI8226 cells after 48 hrs; settings: RPMI-8226, 48 h; outline: as §1

Question: With CCCCN(CCCC)CCCn1c(=O)c2c3ccccc3n(C)c2n2nnc(-c3ccccc3)c12 as the compound, how does the GI50 [1] read?
Answer: Its GI50 is 28.8 µM.

Question: And the TGI ([1]; read-out: pTGI (converted))?
Answer: Its TGI is over 100 µM.

Question: What about the GI50 [2] of the same compound?
Answer: Its GI50 is 55 µM.

Question: And the TGI ([2]; read-out: pTGI (converted))?
Answer: The TGI was over 100 µM.

Question: And the GI50 [3]?
Answer: The GI50 was 42.7 µM.

Question: What about the TGI ([3]; read-out: pTGI (converted)) of the same compound?
Answer: The TGI was over 100 µM.

Question: And the GI50 [4]?
Answer: Its GI50 is over 100 µM.

Question: And the TGI ([4]; read-out: pTGI (converted))?
Answer: The TGI was over 100 µM.

Question: And the GI50 [5]?
Answer: Its GI50 is 6.03 µM.

Question: What about the TGI ([5]; read-out: pTGI (converted)) of the same compound?
Answer: The TGI was 46.8 µM.

Question: And the GI50 [6]?
Answer: The GI50 was 4.17 µM.

Question: And the TGI ([6]; read-out: pTGI (converted))?
Answer: The TGI was 91.2 µM.

Question: And the GI50 [7]?
Answer: Its GI50 is 18.2 µM.

Question: And the TGI ([7]; read-out: pTGI (converted))?
Answer: Its TGI is 47.9 µM.

Question: What about the GI50 [8] of the same compound?
Answer: The GI50 was 19.5 µM.

Question: And the TGI ([8]; read-out: pTGI (converted))?
Answer: The TGI was 95.5 µM.

Question: What about the GI50 [9] of the same compound?
Answer: Its GI50 is 17.4 µM.

Question: And the TGI ([9]; read-out: pTGI (converted))?
Answer: Its TGI is 83.2 µM.

Question: And the GI50 [10]?
Answer: Its GI50 is 1.91 µM.

Question: And the TGI ([10]; read-out: pTGI (converted))?
Answer: The TGI was 22.4 µM.

Question: And the GI50 [11]?
Answer: Its GI50 is 50.1 µM.

Question: And the TGI ([11]; read-out: pTGI (converted))?
Answer: The TGI was over 100 µM.

Question: What about the GI50 [12] of the same compound?
Answer: The GI50 was 33.1 µM.

Question: What about the TGI ([12]; read-out: pTGI (converted)) of the same compound?
Answer: Its TGI is over 100 µM.

Question: What about the GI50 [13] of the same compound?
Answer: The GI50 was 38.9 µM.

Question: And the TGI ([13]; read-out: pTGI (converted))?
Answer: The TGI was over 100 µM.

Question: And the GI50 [14]?
Answer: Its GI50 is 28.2 µM.

Question: And the TGI ([14]; read-out: pTGI (converted))?
Answer: Its TGI is 89.1 µM.

Question: And the GI50 [15]?
Answer: The GI50 was 30.2 µM.

Question: And the TGI ([15]; read-out: pTGI (converted))?
Answer: Its TGI is 30.2 µM.

Question: What about the GI50 [16] of the same compound?
Answer: The GI50 was 43.7 µM.

Question: And the TGI ([16]; read-out: pTGI (converted))?
Answer: The TGI was over 100 µM.

Question: And the GI50 [17]?
Answer: The GI50 was over 100 µM.

Question: And the TGI ([17]; read-out: pTGI (converted))?
Answer: Its TGI is over 100 µM.

Question: What about the GI50 [18] of the same compound?
Answer: Its GI50 is 15.1 µM.

Question: What about the TGI ([18]; read-out: pTGI (converted)) of the same compound?
Answer: The TGI was 56.2 µM.

Question: What about the GI50 [19] of the same compound?
Answer: Its GI50 is 30.9 µM.

Question: What about the TGI ([19]; read-out: pTGI (converted)) of the same compound?
Answer: The TGI was over 100 µM.

Question: And the GI50 [20]?
Answer: Its GI50 is over 100 µM.

Question: What about the TGI ([20]; read-out: pTGI (converted)) of the same compound?
Answer: The TGI was over 100 µM.

Question: And the GI50 [21]?
Answer: Its GI50 is 34.7 µM.

Question: And the TGI ([21]; read-out: pTGI (converted))?
Answer: Its TGI is over 100 µM.

Question: And the GI50 [22]?
Answer: Its GI50 is 13.8 µM.

Question: And the TGI ([22]; read-out: pTGI (converted))?
Answer: Its TGI is over 100 µM.

Question: And the GI50 [23]?
Answer: The GI50 was 6.03 µM.

Question: What about the TGI ([23]; read-out: pTGI (converted)) of the same compound?
Answer: The TGI was 49 µM.

From ChEMBL document CHEMBL1142436, “Design and synthesis of 4-substituted indolo[3,2-e][1,2,3]triazolo[1,5-a]pyrimidine derivatives with antitumor activity” (2008)
